These results are taken from ChEMBL document CHEMBL4513216, “Probing the Open Global Health Chemical Diversity Library for Multistage-Active Starting Points for Next-Generation Antimalarials” (ACS Infect Dis, 2020).

A short description of this data set: Toxicity liver stage against HepG2, at 10uM. Set-up: test concentration 10 uM, cell line HepG2-A16-CD81EGFP. Format: cell-based. The settings on record: human, HepG2-A16-CD81EGFP cells; read-out: INHIBITION
The essentials: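 Uninfected HepG2-A16-CD81EGFP cells, 3 × 10^3 per well, 1536-well, plated on prespotted compound at 10 μM final, parasite-free screening media added to match infected plates; puromycin 10 μM positive, DMSO 0.5% negative; run in parallel with 48 h PbLuc assay at 37 °C, 5% CO2; viability by CellTiter-Glo luminescence, normalized to controls.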
In the case of `O=C(c1ccccc1Cl)N1CCN(CCc2ccccn2)CC1`, the cytotoxicity at 10 µM was 5.75%.
As to `CC(C)CN1C(=O)COC[C@@H]1[C@H](O)c1ccc(NC(=O)C2CC2)cc1`, the cytotoxicity at 10 µM is 5.76%.
Regarding `Cc1c(C2SCC(=O)Nc3c2c(O)nn3C2CCCCC2)cnn1C` (configuration not stated), the cytotoxicity at 10 µM was 0.618%.
Consider `COc1ccc2c(ccn2CCC(=O)Nc2nc[nH]n2)c1`, for which the cytotoxicity at 10 µM is -12.6%.
Consider `COc1cccc(OC)c1C(=O)NCC(c1cccn1C)N1CCCC1` (configuration not stated), for which the cytotoxicity at 10 µM stood at 6.89%.
As to `CCc1ccccc1NC(=O)C1CN(C(C)=O)C1`, the cytotoxicity at 10 µM was found to be 8.49%.
For `O=C(c1cccnc1)N1CC(S(=O)(=O)c2ccc(Cl)cc2)C1`, the cytotoxicity at 10 µM was -0.649%.
In the case of `COCC1c2c(cnn2C)CCN1C(=O)c1ccc2c(c1)OCO2` (configuration not stated), the cytotoxicity at 10 µM turned out to be 3.74%.
For the compound `c1cc(CNCC2Cn3nncc3CO2)ccn1` (configuration not stated), the cytotoxicity at 10 µM came to 6.62%.
For `O=c1cc(CN2CCCC2)nc2n1CCCN(Cc1ccsc1)C2`, the cytotoxicity at 10 µM is -6.44%.
As for `CCN(Cc1nonc1C)C(=O)c1cc(C(F)(F)F)nn1C`, the cytotoxicity at 10 µM came out at 2.06%.
As for `COc1cc(NC(=O)NCC2CCCO2)cc(OC)c1OC` (configuration not stated), the figure is -7.71%.
As for `Cc1nn(C)c2c(N3CCN(C(=O)C4CCCO4)CC3)ncnc12` (configuration not stated), the figure is 6.42%; as for `O=S(=O)(c1ccc(N2CCCCC2)c2nonc12)N1CCCCC1`, 6.74%.
With `O=C1CNc2ncnc(N3CCN(Cc4ccccc4)CC3)c2N1`, the cytotoxicity at 10 µM worked out at 9.76%.
With `Cc1ccc(-c2cc(C(F)(F)F)nc(N3CCOCC3)n2)s1`, the cytotoxicity at 10 µM stood at 0.452%.
In the case of `CN1CCc2nc(C3CCCN(S(=O)(=O)c4ccccc4)C3)ncc2C1` (configuration not stated), the cytotoxicity at 10 µM turned out to be 2.67%.
For the compound `CC(C)Nc1nc(O)cc(C(C)n2ncc3ccccc3c2=O)n1` (configuration not stated), the cytotoxicity at 10 µM worked out at 2.81%.
For `CCN1CCN(c2cncc(Cl)n2)CC1`, the cytotoxicity at 10 µM came out at 11.6%.
In the case of `CCN1CCCCC1C(=O)N1CCN(C(=O)OC)CC1` (configuration not stated), the cytotoxicity at 10 µM was -4.81%.
In the case of `CC(C(=O)NCC(C)(C)c1ccc2c(c1)OCO2)n1ccnc1` (configuration not stated), the cytotoxicity at 10 µM was 6.36%.
Turning to `Cc1cc(C)c(CNc2cnn(CC(O)CN(C)C)c2)c(C)c1` (configuration not stated), the cytotoxicity at 10 µM was 15%.
As for `CN(Cc1nc2ccccc2[nH]1)C(=O)C(C)(C)n1cc(Cl)cn1`, the figure is 6.16%; as for `Cc1noc(CN(C)c2ccccc2)n1`, 8.82%.
As for `COc1ccccc1OCC(=O)NS(=O)(=O)c1cccnc1`, the cytotoxicity at 10 µM was -4.69%.
In the case of `O=C(c1coc(-c2ccccc2)n1)N1CCS(=O)(=O)CC1`, the cytotoxicity at 10 µM was determined as 11.4%.
On to `CCNC(=O)NC(=O)C(C)Nc1ccccc1OCCOC` (configuration not stated), for which the cytotoxicity at 10 µM was 4%.
As to `COc1ccc(C(CO)NC(=O)Nc2cccc(F)c2)cc1` (configuration not stated), the cytotoxicity at 10 µM was -4.82%.
Take `Cc1noc(C)c1CN1CCC(N(C)Cc2noc(C(C)C)n2)C1` (configuration not stated): the cytotoxicity at 10 µM was -6.37%.
For `Cc1ncccc1CNCC1CCc2nnc(C(C)C)n2C1` (configuration not stated), the cytotoxicity at 10 µM was -6.27%.
For `O=C(CCc1ccc(Cl)s1)N1CCCC(N2CCNC2=O)C1` (configuration not stated), the cytotoxicity at 10 µM was determined as 1.09%.
As for `COCc1ccccc1C(=O)N1CCn2c(nnc2C(C)C)C1`, the cytotoxicity at 10 µM is 2.91%.
As for `Cc1nc(C(C)C)sc1C(=O)NCCn1ccnc1`, the figure is 1.28%; as for `Cc1nn(C)c(C)c1CC(=O)NCc1cccnc1OC1CCCC1`, -0.527%; as for `O=C(NC1(c2nccs2)CCCC1)c1cc(C2CC2)[nH]n1`, 2%.
For the compound `CC(C)(C)Oc1ccccc1CNC(=O)C1CCCOC1` (configuration not stated), the cytotoxicity at 10 µM turned out to be 0.997%.
As for `CCN(C(=O)NCc1ccc(C)cc1OC)C(C)c1cccnc1` (configuration not stated), the figure is 6.32%.
Consider `O=C(c1cnccn1)N1CCC(CN2CCOCC2)CC1`, for which the cytotoxicity at 10 µM worked out at 4.55%.
`Cc1nn(C)c(Oc2cccc(F)c2)c1NC(=O)C1CCCO1` (configuration not stated): the cytotoxicity at 10 µM was -7.64%.
Take `O=C(Nc1cccnc1)N1CCC(n2ccc(C(F)(F)F)n2)CC1`: the cytotoxicity at 10 µM is -6.08%.
As for `Cc1cc(N2CCN(CCO)CC2)nc(-c2ccncc2)n1`, the cytotoxicity at 10 µM was -1.25%.
As for `O=C(c1cnccn1)N1CC[C@H]2C[C@@H](c3ccncn3)O[C@@H]2C1`, the figure is -78.5%; as for `CN1CCCC2(CCN(C(=O)c3ccncc3)C2)C1` (configuration not stated), -68.3%.
As to `CCCc1cncnc1N1CCC(NCc2ccc(O)cc2)CC1`, the cytotoxicity at 10 µM was found to be 3.8%.
With `CCc1cnc(NCc2nc(CSC)no2)nc1`, the cytotoxicity at 10 µM is 7.15%.
On to `COc1ccc(C)cc1-n1cnnc1C1CCCN(C)C1` (configuration not stated), for which the cytotoxicity at 10 µM is 6.43%.
On to `CCN1CC(CN(C)Cc2nc(-c3cccc(Cl)c3)oc2C)CC1=O` (configuration not stated), for which the cytotoxicity at 10 µM is 6.9%.
Turning to `CCc1oc(C(=O)NC(C)Cc2cnccn2)cc1CN1CCCC1` (configuration not stated), the cytotoxicity at 10 µM is -5.28%.
Turning to `CCN(Cc1noc(C2CCC2)n1)C(=O)c1cn2ccsc2n1`, the cytotoxicity at 10 µM is 5.44%.
As for `Cc1nn(C)c2ncnc(N3CCC(O)(CN4CCCC4)CC3)c12`, the figure is 2.68%; as for `CC(C)n1cc(C(=O)N2CCC(n3cc(C(C)(C)C)nn3)CC2)cn1`, 1.19%.
`COc1ccc(/C=C/CN2CCC3(CC2)CN(C)C(=O)O3)cc1`: the cytotoxicity at 10 µM was -2.11%.
Take `Cc1cc(CN(C)C(=O)C(c2ccccc2F)N(C)C)ccn1` (configuration not stated): the cytotoxicity at 10 µM amounted to 2.78%.
As for `O=C(c1nc(=O)[nH]c2ccccc12)N1CCCC(CC2CC2)(C(=O)O)C1` (configuration not stated), the figure is 6.56%; as for `COCC(NC(=O)c1cc(NC(C)=O)ccc1Cl)c1ccnn1C` (configuration not stated), -2.22%.
With `CC(Cn1cccn1)n1cnc2cccc(F)c2c1=O` (configuration not stated), the cytotoxicity at 10 µM is -0.288%.
As for `CC(C)c1nc(CN2CCCC2Cn2cncn2)no1` (configuration not stated), the figure is -7.3%.
In the case of `COc1ccc(OC2CCN(C(=O)c3ccc(C)[nH]c3=O)CC2)cc1`, the cytotoxicity at 10 µM was -3.22%.
For `CN1CCCCC1c1cncc(Cl)n1` (configuration not stated), the cytotoxicity at 10 µM is 0.995%.
`O=S(=O)(NCC1OCCc2cn(CC3CCOCC3)nc21)C1CC1` (configuration not stated): the cytotoxicity at 10 µM was found to be 11.2%.
As for `Cc1ccc(Nc2ncnc3c2CCN(CC2CCOC2)CC3)cc1` (configuration not stated), the cytotoxicity at 10 µM was 5.32%.
As to `Cc1cnc(N2C[C@H]3CCN(CC4CC4)C[C@@H]3C2)nc1`, the cytotoxicity at 10 µM was found to be 7.55%.
`O=C(O)c1cc2c(nc1NCC1CC1)CCN(C1CCOC1)CC2` (configuration not stated): the cytotoxicity at 10 µM was 7.83%.
As for `c1ccc(COC[C@H]2CC[C@H]3[C@H](CCN3Cc3cccnc3)O2)nc1`, the figure is -80.2%; as for `Cc1noc(C)c1CN1CC[C@H]2OCC[C@@]2(C(=O)N(C)C)C1`, -76.5%; as for `CC(C)C(=O)N1CCC2(CN(CC3CCCC3)C2)C1`, 3.86%.
Regarding `COCCNC(=O)C1CN(Cc2nccs2)Cc2ccnn2C1` (configuration not stated), the cytotoxicity at 10 µM was -72.7%.
Take `N#Cc1cccc(CN2CC[C@@H]3[C@@H]2CC(=O)N3Cc2ccncc2)c1`: the cytotoxicity at 10 µM is -73.7%.
With `O=C(c1cccnc1)N1CCCC2(COCCN(c3ccccc3)C2)C1` (configuration not stated), the cytotoxicity at 10 µM was found to be 2.17%.
As for `CCS(=O)(=O)N1CCCC2(COCCN(c3nnc(C)o3)C2)C1` (configuration not stated), the figure is 8.88%; as for `O=C(COC1CCCC1)N1C[C@@H]2CN(Cc3ccoc3)CCO[C@@H]2C1`, 4.65%; as for `CCCS(=O)(=O)N1CCN(CCOC)c2nc(C)ccc2C1`, 8.07%.
